Test results from ChEMBL document CHEMBL1932924, “Design, synthesis, and biological evaluation of 4-phenylpyrrole derivatives as novel androgen receptor antagonists” (Bioorg Med Chem, 2012).
≈ marks a conversion by molar mass, not a printed value.

How the values were obtained:
Mus musculus [1] = experiment: Antiandrogenic activity in ICR mouse assessed as ventral prostate weight at 25 mg/kg, po bid administered for 7 days (reference value: 14.6 +/- […]); assay type: functional, Prostate gland
Summary of the method: (§1)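 8-week-old male ICR mice, intact, dosed orally for seven days; n = 8 per group. Ventral prostate weighed the day after the last dose. Reduction = decrease in test group ÷ decrease in castrated group × 100. Controls are vehicle-treated mice. Significance by Williams test or unpaired Student's test versus control.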

Mus musculus [2] = experiment: Toxicity in BALB/c mouse assessed as body weight at 25 mg/kg, po bid administered for 29 days measured on day 28 (reference value: 17.6 +/- 0.4g); assay type: organism-based; set-up: dose 25 mg/kg, route oral; settings: in vivo, 696 h
Androgen receptor [3] = target: T1, Androgen receptor (Homo sapiens, UniProt P10275, W742C); experiment: Agonist activity at human androgen receptor W741C mutant expressed in COS7 cells assessed as luciferase activity after 24 hrs by reporter gene assay; assay type: functional, cell-based, COS-7
Mus musculus [4] = experiment: Antiandrogenic activity in ICR mouse assessed as reduction of ventral prostate weight at 2.5 mg/kg, po bid administered for 7 days relative to control; assay type: functional, Prostate gland; set-up: scale not given: the % may be the effect or the level left; summary of the method: as §1
Mus musculus [5] = experiment: Antiandrogenic activity in ICR mouse assessed as ventral prostate weight at 2.5 mg/kg, po bid administered for 7 days (reference value: 14.6 +/- […]); assay type: functional, Prostate gland; summary of the method: as §1
[6] = Oral bioavailability in mouse at 5 mg/kg; assay type: ADME, organism-based; settings: in vivo
Summary of the method: (§2)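 Mice given a single oral 5 mg/kg dose; n = 3. AUC, bioavailability (F) and mean residence time derived from plasma exposure.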

[7] = Antitumor activity against human JDCaP cells expressing wild type AR xenografted in testosterone propionate-challenged castrated BALB/c nude mouse assessed as decrease in tumor volume at 3.125 mg/kg, po bid administered for 29 days measured on day 28 (reference value: 681.8 +/- 75 mm3); assay type: functional
Summary of the method: (§3)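 Nude mice carrying JDCaP tumours, n = 7 per group, castrated and given s.c. testosterone propionate 0.2 mg/kg once daily for 29 days. Oral twice-daily dosing in 0.5% methylcellulose over the same period; controls get vehicle plus TP. Tumour volume measured weekly. T/C = increase in tumour volume versus control × 100.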

[8] = Solubility in aqueous buffer solution at pH 6.8; assay type: physicochemical
Summary of the method: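 DMSO stock added to aqueous buffer at pH 6.8 and incubated. Precipitate removed by filtration; filtrate concentration measured by HPLC.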

[9] = Mean residence time in mouse at 5 mg/kg, po; assay type: ADME, organism-based; set-up: dose 5 mg/kg, route oral; settings: in vivo; summary of the method: as §2
[10] = Antitumor activity against human LNCaP-FGC cells expressing androgen receptor W741C/[…] mutant xenografted in castrated BALB/c nude mouse assessed as effect on tumor volume at 25 mg/kg, po bid administered for 29 days measured on day 28 (reference value: 402 +/- 47.7 mm3); assay type: functional, LNCaP-Clone-FGC
Mus musculus [11] = experiment: Antiandrogenic activity in ICR mouse assessed as reduction of ventral prostate weight at 25 mg/kg, po bid administered for 7 days relative to control; assay type: functional, Prostate gland; set-up: scale not given: the % may be the effect or the level left; summary of the method: as §1
[12] = Antitumor activity against human LNCaP-FGC cells expressing androgen receptor W741C/[…] mutant xenografted in castrated BALB/c nude mouse assessed as effect on tumor volume at 25 mg/kg, po bid administered for 29 days measured on day 28 relative to control; assay type: functional, LNCaP-Clone-FGC
[13] = Antitumor activity against human LNCaP-FGC cells expressing androgen receptor W741C/[…] mutant xenografted in castrated BALB/c nude mouse assessed as decrease in prostate specific antigen level in plasma at 25 mg/kg, po bid administered for 29 days measured on day 28 (reference value: 35.8 +/- 10.7 ng/mL); assay type: functional, LNCaP-Clone-FGC
Androgen receptor [14] = target: T1, Androgen receptor; experiment: Antagonist activity at human androgen receptor W741C mutant expressed in COS7 cells assessed as inhibition of DHT-induced luciferase activity after 24 hrs by reporter gene assay; assay type: functional, cell-based, COS-7
[15] = Antitumor activity against human JDCaP cells expressing wild type AR xenografted in testosterone propionate-challenged castrated BALB/c nude mouse assessed as decrease in tumor volume at 6.25 mg/kg, po bid administered for 29 days measured on day 28 relative to control; assay type: functional; summary of the method: as §3
Androgen receptor [16] = target: T2, Androgen receptor (Homo sapiens, UniProt P10275, T878A); experiment: Displacement of [17-alpha-methyl-3H]-mibolerone from human androgen receptor T877A mutant expressed in HEK293 derived FreeStyle293F cells after 3 hrs; assay type: cell-based
Mus musculus [17] = experiment: Antiandrogenic activity in ICR mouse assessed as reduction of ventral prostate weight at 7.5 mg/kg, po bid administered for 7 days relative to control; assay type: functional, Prostate gland; set-up: scale not given: the % may be the effect or the level left; summary of the method: as §1
Androgen receptor [18] = target: T2, Androgen receptor; experiment: Antagonist activity at human androgen receptor T877A mutant expressed in COS7 cells assessed as inhibition of DHT-induced luciferase activity after 24 hrs by reporter gene assay; assay type: functional, cell-based, COS-7
Androgen receptor [19] = target: T3, Androgen receptor (Homo sapiens, UniProt P10275); experiment: Displacement of [17-alpha-methyl-3H]-mibolerone from human androgen receptor expressed in HEK293 derived FreeStyle293F cells after 3 hrs; assay type: cell-based
T3 sequence (P10275 whole entry): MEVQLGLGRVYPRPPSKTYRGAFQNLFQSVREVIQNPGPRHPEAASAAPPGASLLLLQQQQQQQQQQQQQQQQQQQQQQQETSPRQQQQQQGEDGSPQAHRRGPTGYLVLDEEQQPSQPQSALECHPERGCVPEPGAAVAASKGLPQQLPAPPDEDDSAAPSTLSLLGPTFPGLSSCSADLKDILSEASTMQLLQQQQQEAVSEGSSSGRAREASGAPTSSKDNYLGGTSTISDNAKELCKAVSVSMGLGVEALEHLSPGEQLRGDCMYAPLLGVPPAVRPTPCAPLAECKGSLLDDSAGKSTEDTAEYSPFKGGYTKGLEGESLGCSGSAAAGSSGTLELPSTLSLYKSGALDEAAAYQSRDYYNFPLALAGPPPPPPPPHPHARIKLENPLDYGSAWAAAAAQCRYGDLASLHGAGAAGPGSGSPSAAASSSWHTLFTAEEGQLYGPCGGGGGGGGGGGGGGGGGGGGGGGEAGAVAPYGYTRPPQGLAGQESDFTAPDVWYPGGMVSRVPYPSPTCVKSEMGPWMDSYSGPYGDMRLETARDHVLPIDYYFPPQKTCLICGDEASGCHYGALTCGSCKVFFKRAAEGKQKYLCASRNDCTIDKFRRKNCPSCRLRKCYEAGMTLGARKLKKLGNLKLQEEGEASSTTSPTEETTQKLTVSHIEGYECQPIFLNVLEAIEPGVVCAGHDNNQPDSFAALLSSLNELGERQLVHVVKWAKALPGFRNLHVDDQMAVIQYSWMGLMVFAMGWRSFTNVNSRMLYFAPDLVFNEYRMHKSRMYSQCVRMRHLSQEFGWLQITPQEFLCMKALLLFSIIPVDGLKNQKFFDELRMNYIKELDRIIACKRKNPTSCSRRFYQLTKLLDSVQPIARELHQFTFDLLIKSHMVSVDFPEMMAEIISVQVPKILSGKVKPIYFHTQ

Androgen receptor [20] = target: T3, Androgen receptor; experiment: Agonist activity at human androgen receptor expressed in COS7 cells assessed as luciferase activity after 24 hrs by reporter gene assay; assay type: functional, cell-based, COS-7
[21] = Antitumor activity against human JDCaP cells expressing wild type AR xenografted in testosterone propionate-challenged castrated BALB/c nude mouse assessed as decrease in tumor volume at 6.25 mg/kg, po bid administered for 29 days measured on day 28 (reference value: 681.8 +/- 75 mm3); assay type: functional; summary of the method: as §3
Androgen receptor [22] = target: T3, Androgen receptor; experiment: Antagonist activity at human androgen receptor expressed in COS7 cells assessed as inhibition of DHT-induced luciferase activity after 24 hrs by reporter gene assay; assay type: functional, cell-based, COS-7
[23] = AUC in mouse at 5 mg/kg, po; assay type: ADME, organism-based; set-up: dose 5 mg/kg, route oral; settings: plasma; summary of the method: as §2
[24] = Antitumor activity against human JDCaP cells expressing wild type AR xenografted in testosterone propionate-challenged castrated BALB/c nude mouse assessed as decrease in tumor volume at 3.125 mg/kg, po bid administered for 29 days measured on day 28 relative to control; assay type: functional; summary of the method: as §3
Androgen receptor [25] = target: T2, Androgen receptor; experiment: Agonist activity at human androgen receptor T877A mutant expressed in COS7 cells assessed as luciferase activity after 24 hrs by reporter gene assay; assay type: functional, cell-based, COS-7
Mus musculus [26] = experiment: Antiandrogenic activity in ICR mouse assessed as ventral prostate weight at 7.5 mg/kg, po bid administered for 7 days (reference value: 14.6 +/- […]); assay type: functional, Prostate gland; summary of the method: as §1
[27] = Antitumor activity against human JDCaP cells expressing wild type AR xenografted in testosterone propionate-challenged castrated BALB/c nude mouse assessed as decrease in tumor volume at 20 mg/kg, po bid administered for 29 days measured on day 28 (reference value: 1736.6 +/- 486.2 mm3); assay type: functional
Summary of the method: (§4)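 JDCaP tumours in nude mice (n=7) castrated the day after grouping. Testosterone propionate 0.2 mg/kg sc once daily for 29 days. Oral drug or 0.5% methylcellulose vehicle for the same period. Tumour volume measured weekly. T/C = volume increase vs testosterone-treated vehicle control × 100.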

Mus musculus [28] = experiment: Toxicity in BALB/c mouse assessed as body weight at 20 mg/kg, po qd administered for 29 days measured on day 28 (reference value: 17.6 +/- 0.4g); assay type: organism-based; set-up: dose 20 mg/kg, route oral; settings: in vivo, 696 h
[29] = Antitumor activity against human LNCaP-FGC cells expressing androgen receptor W741C/[…] mutant xenografted in castrated BALB/c nude mouse assessed as effect on tumor volume at 20 mg/kg, po qd administered for 29 days measured on day 28 relative to control; assay type: functional, LNCaP-Clone-FGC
Summary of the method: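 LNCaP-cxD2 flank xenografts in BALB/c nude mice, grouped at ~200 mm3 (n=7) and castrated next day. Oral dosing for 29 days, vehicle 0.5% methylcellulose. Weekly caliper volumes. T/C = tumour volume increase vs castration (vehicle) group × 100.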

[30] = Antitumor activity against human JDCaP cells expressing wild type AR xenografted in testosterone propionate-challenged castrated BALB/c nude mouse assessed as decrease in tumor volume at 20 mg/kg, po qd administered for 29 days measured on day 28 relative to control; assay type: functional; summary of the method: as §4
[31] = Antitumor activity against human LNCaP-FGC cells expressing androgen receptor W741C/[…] mutant xenografted in castrated BALB/c nude mouse assessed as decrease in prostate specific antigen level in plasma at 20 mg/kg, po qd administered for 29 days measured on day 28 (reference value: 35.8 +/- 10.7 ng/mL); assay type: functional, LNCaP-Clone-FGC
Summary of the method: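 LNCaP-cxD2 flank xenografts in castrated BALB/c nude mice (n=7), grouped at ~200 mm3. Oral dosing for 29 days from castration, vehicle 0.5% methylcellulose. Blood taken at study end for plasma PSA.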

Mus musculus [32] = experiment: Antiandrogenic activity in ICR mouse assessed as reduction of ventral prostate weight at 100 mg/kg, po qd administered for 7 days relative to control; assay type: functional, Prostate gland; set-up: scale not given: the % may be the effect or the level left
Summary of the method: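 Male ICR mice, 8 weeks old, n=8, dosed orally for seven days with vehicle and castrated groups. Prostate weighed the day after the last dose. % reduction = treated-group weight decrease ÷ castrated-group decrease × 100.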

[33] = Antitumor activity against human LNCaP-FGC cells expressing androgen receptor W741C/[…] mutant xenografted in castrated BALB/c nude mouse assessed as effect on tumor volume at 20 mg/kg, po qd administered for 29 days measured on day 28 (reference value: 402 +/- 47.7 mm3); assay type: functional, LNCaP-Clone-FGC

T2 sequence (P10275 whole entry T878A): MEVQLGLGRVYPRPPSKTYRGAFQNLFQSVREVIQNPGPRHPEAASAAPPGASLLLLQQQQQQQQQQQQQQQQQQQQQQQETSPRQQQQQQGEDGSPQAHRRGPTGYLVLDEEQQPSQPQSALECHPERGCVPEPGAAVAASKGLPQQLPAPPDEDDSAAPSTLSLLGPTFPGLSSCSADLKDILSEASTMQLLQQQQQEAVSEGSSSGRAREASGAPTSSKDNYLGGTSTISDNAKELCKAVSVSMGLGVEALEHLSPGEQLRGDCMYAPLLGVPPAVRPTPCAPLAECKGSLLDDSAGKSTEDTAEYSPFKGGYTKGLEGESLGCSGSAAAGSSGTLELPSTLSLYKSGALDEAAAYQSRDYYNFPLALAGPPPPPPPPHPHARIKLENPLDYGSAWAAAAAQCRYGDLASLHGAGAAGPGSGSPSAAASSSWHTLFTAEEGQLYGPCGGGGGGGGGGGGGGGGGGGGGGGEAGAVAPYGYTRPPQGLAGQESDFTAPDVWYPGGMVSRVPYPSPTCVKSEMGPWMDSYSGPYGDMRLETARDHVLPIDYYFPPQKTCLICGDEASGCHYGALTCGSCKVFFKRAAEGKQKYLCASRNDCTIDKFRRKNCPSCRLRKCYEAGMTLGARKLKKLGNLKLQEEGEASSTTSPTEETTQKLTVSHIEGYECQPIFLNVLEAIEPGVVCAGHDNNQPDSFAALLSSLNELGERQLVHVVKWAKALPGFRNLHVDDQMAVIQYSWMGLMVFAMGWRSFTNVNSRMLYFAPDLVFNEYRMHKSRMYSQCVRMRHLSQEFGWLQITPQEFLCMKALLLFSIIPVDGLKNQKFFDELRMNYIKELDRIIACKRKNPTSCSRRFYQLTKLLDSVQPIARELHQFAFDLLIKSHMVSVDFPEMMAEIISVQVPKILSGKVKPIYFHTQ
T1 sequence (P10275 whole entry W742C): as the sequence (P10275 whole entry T878A) above, with W742C, A878T counted along it

Structure (SMILES): Cc1c(C#N)c(-c2ccc(C#N)cc2)c(C)n1Cc1cnc(Cl)c(CO)c1
- Activity (Mus musculus [1]): 8.9 mg
- Activity (Mus musculus [2]): 22.9 g
- EC50 (Androgen receptor [3]): > 10000 nM
- Activity (Mus musculus [4]): 16%
- Activity (Mus musculus [5]): 13.4 mg
- bioavailability [6]: 104%
- Activity [7]: 88.4 mm3
- solubility [8]: 15 µg/mL (≈ 39.8 µM)
- MRT [9]: 4.85 h
- Activity [10]: 269.3 mm3
- Activity (Mus musculus [11]): 74%
- T/C [12]: 15.8%
- Activity [13]: 1 ng/mL
- IC50 (Androgen receptor [14]): 280 nM
- T/C [15]: -44.8%
- IC50 (Androgen receptor [16]): 100 nM
- Activity (Mus musculus [17]): 31%
- IC50 (Androgen receptor [18]): 110 nM
- IC50 (Androgen receptor [19]): 37 nM
- EC50 (Androgen receptor [20]): > 10000 nM
- Activity [21]: 94.8 mm3
- IC50 (Androgen receptor [22]): 25 nM
- AUC [23]: 19200 ng·h/mL
- T/C [24]: -44.7%
- EC50 (Androgen receptor [25]): > 10000 nM
- Activity (Mus musculus [26]): 12.2 mg

Structure (SMILES): CC(O)(CS(=O)(=O)c1ccc(F)cc1)C(=O)Nc1ccc(C#N)c(C(F)(F)F)c1 (stereo not drawn) [BICALUTAMIDE]
- Activity [27]: 212.2 mm3
- Activity (Mus musculus [28]): 17.9 g
- T/C [29]: 137.9%
- T/C [30]: -70.2%
- Activity [31]: 38.5 ng/mL
- Activity (Mus musculus [32]): 40%
- Activity [33]: 461.5 mm3
